Measurements: ChEMBL document CHEMBL1150387, “Development and experimental validation of a docking strategy for the generation of kinase-targeted libraries” (J Med Chem, 2008)

How the values were obtained:
[1] = target: Calcium/calmodulin-dependent protein kinase type II subunit alpha (Homo sapiens) (UniProt Q9UQM7); assay: Inhibition of CaMK2alpha at 10 uM by HTRF assay relative to control
Summary of the method: (§1)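 HTRF kinase assay, one panel of kinases. Inhibitor stock 50 µM in 100% DMSO; tested at 10 µM. ATP and substrate at final levels near Km. Final buffer: 50 mM Hepes/NaOH pH 7.4, 40 µM Na3VO4, 0.005% Tween-20, 1 mM DTT, MnCl2 or MgCl2 at kinase-dependent levels. Started by adding ATP/substrate. Reaction run at room temperature, time varied by kinase. Detection mix in 50 mM Hepes pH 7.4, 0.1% BSA, 150 mM KF, incubated ≥1 h at room temperature. Activity expressed as % of uninhibited control; n=2.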

[2] = target: Ribosomal protein S6 kinase alpha-3 (Homo sapiens) (UniProt P51812); assay: Inhibition of RSK2 at 10 uM by HTRF assay relative to control; summary of the method: as §1
Sequence of Ribosomal protein S6 kinase alpha-3 (Homo sapiens) (P51812 whole entry): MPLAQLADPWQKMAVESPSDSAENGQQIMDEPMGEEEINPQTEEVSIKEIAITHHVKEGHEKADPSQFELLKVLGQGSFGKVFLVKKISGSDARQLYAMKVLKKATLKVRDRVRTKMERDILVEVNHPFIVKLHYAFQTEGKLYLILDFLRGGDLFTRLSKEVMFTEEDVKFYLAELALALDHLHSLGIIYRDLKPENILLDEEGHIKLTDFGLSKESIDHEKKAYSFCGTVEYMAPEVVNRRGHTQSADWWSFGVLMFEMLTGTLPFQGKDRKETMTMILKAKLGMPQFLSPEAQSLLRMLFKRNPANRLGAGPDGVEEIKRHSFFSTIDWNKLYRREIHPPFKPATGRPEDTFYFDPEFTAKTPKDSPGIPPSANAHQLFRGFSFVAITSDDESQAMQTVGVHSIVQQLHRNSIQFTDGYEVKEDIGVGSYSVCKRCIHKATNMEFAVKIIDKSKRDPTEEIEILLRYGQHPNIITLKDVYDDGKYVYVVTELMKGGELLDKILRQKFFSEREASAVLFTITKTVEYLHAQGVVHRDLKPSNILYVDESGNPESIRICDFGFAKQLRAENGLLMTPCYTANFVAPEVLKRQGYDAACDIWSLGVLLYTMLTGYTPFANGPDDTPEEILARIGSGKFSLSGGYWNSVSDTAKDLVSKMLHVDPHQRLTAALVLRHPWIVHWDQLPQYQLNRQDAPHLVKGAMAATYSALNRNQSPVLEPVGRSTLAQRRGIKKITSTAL

[3] = target: Protein kinase C alpha type (Homo sapiens) (UniProt P17252); assay: Inhibition of PKCalpha at 10 uM by HTRF assay relative to control; summary of the method: as §1
[4] = Inhibition of PKA at 10 uM by HTRF assay relative to control; summary of the method: as §1
[5] = Inhibition of IRK at 10 uM by HTRF assay relative to control; summary of the method: as §1
[6] = target: Protein kinase C gamma type (Homo sapiens) (UniProt P05129); assay: Inhibition of PKCgamma at 10 uM by HTRF assay relative to control; summary of the method: as §1
[7] = target: T1, Ephrin type-B receptor 4 (Homo sapiens) (UniProt P54760); assay: Inhibition of EphB4 at 10 uM by HTRF assay relative to control; summary of the method: as §1
T1 sequence (whole entry): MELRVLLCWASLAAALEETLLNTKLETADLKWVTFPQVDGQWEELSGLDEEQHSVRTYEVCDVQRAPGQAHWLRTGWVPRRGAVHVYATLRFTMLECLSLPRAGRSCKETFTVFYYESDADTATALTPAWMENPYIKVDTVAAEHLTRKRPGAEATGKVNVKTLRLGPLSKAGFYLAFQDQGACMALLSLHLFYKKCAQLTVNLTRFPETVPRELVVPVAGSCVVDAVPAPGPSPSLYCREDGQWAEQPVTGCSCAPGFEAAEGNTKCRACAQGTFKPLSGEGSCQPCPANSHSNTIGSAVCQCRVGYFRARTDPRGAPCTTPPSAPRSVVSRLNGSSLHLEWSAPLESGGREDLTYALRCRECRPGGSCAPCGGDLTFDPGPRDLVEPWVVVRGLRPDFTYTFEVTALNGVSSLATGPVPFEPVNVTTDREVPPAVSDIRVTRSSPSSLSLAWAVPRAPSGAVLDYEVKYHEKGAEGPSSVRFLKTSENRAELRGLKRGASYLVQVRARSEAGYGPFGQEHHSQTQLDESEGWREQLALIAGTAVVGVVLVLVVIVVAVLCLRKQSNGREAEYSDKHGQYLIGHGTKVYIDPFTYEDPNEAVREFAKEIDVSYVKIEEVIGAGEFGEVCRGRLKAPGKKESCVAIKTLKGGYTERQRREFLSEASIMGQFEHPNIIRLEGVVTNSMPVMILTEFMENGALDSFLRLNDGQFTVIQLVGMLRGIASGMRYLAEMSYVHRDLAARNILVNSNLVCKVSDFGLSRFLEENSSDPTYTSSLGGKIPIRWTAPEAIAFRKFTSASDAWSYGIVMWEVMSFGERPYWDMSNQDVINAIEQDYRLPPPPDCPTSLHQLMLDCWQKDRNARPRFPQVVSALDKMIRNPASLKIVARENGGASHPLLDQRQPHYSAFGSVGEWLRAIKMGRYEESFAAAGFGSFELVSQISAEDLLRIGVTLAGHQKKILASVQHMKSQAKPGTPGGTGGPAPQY

[8] = target: Tyrosine-protein kinase Lck (Homo sapiens) (UniProt P06239); assay: Inhibition of Lck at 10 uM by HTRF assay relative to control; summary of the method: as §1
Sequence of Tyrosine-protein kinase Lck (Homo sapiens) (P06239 2-509 limits assumed): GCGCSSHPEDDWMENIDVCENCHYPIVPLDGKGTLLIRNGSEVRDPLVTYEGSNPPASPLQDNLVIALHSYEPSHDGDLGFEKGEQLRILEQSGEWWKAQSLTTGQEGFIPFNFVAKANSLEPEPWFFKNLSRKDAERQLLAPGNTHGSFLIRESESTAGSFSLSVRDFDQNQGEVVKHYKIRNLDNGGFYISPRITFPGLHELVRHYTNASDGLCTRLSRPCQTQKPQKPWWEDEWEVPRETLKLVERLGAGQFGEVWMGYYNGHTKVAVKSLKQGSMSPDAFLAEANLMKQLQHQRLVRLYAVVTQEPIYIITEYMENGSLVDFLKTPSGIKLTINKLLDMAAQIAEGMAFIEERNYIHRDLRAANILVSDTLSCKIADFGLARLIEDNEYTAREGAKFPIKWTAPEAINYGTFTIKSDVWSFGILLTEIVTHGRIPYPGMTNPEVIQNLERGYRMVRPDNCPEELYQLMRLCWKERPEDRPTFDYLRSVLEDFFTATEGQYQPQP

[9] = target: Ribosomal protein S6 kinase beta-1 (Homo sapiens) (UniProt P23443); assay: Inhibition of p70S6K at 10 uM by HTRF assay relative to control; summary of the method: as §1
Sequence of Ribosomal protein S6 kinase beta-1 (Homo sapiens) (P23443 whole entry, looked up): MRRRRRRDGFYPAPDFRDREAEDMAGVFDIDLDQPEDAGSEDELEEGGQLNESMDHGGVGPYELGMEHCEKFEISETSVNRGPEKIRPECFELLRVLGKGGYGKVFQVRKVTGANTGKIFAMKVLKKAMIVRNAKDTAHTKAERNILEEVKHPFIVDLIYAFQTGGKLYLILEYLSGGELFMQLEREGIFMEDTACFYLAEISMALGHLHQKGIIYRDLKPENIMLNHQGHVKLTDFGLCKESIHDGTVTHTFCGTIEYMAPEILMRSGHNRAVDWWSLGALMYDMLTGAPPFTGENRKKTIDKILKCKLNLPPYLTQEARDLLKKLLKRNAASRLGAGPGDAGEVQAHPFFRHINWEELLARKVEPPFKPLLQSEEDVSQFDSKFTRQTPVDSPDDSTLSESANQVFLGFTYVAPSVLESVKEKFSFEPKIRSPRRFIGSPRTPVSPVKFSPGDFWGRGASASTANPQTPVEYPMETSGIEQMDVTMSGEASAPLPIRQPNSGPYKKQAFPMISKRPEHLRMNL

[10] = target: Mitogen-activated protein kinase 1 (Homo sapiens) (UniProt P28482); assay: Inhibition of ERK2 at 10 uM by HTRF assay relative to control; summary of the method: as §1
Sequence of Mitogen-activated protein kinase 1 (Homo sapiens) (P28482 whole entry): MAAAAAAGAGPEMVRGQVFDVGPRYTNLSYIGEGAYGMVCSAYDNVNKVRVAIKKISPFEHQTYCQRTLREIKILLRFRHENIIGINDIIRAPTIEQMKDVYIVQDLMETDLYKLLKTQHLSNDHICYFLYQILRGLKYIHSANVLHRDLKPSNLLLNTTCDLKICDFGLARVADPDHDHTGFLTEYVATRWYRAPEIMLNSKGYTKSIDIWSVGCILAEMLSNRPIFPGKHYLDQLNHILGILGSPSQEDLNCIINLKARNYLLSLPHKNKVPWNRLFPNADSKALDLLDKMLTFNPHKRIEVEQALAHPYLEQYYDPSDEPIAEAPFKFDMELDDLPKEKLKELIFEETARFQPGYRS

[11] = target: T2, Inhibitor of nuclear factor kappa-B kinase subunit beta (Homo sapiens) (UniProt O14920); assay: Inhibition of IKK-beta at 10 uM by HTRF assay relative to control; summary of the method: as §1
T2 sequence (whole entry): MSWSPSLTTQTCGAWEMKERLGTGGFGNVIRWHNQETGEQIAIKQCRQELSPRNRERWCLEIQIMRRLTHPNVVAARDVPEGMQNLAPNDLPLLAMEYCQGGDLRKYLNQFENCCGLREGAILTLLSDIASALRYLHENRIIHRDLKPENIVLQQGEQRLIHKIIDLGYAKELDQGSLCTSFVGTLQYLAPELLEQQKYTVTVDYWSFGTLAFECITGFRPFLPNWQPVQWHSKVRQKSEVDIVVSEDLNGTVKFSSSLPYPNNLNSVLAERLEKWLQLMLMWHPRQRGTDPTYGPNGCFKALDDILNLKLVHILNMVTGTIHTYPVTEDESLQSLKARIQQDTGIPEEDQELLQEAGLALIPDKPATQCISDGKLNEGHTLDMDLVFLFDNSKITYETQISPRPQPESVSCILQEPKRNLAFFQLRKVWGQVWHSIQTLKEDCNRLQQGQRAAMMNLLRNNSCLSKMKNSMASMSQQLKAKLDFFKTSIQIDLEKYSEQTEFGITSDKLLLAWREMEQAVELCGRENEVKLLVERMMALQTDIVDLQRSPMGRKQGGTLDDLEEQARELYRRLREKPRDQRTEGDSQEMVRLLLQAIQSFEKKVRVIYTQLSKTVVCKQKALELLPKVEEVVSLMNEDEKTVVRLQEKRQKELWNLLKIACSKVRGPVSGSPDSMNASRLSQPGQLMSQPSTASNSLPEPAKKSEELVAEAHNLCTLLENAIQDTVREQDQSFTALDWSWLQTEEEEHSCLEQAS

[12] = target: Protein-tyrosine kinase 6 (Homo sapiens) (UniProt Q13882); assay: Inhibition of Brk at 10 uM by HTRF assay relative to control; summary of the method: as §1
[13] = target: Fibroblast growth factor receptor 1 (Homo sapiens) (UniProt P11362); assay: Inhibition of FGFR1 at 10 uM by HTRF assay relative to control; summary of the method: as §1
[14] = target: 3-phosphoinositide-dependent protein kinase 1 (Homo sapiens) (UniProt O15530); assay: Inhibition of PDK1 at 10 uM by HTRF assay relative to control
Sequence of 3-phosphoinositide-dependent protein kinase 1 (Homo sapiens) (O15530 whole entry, looked up): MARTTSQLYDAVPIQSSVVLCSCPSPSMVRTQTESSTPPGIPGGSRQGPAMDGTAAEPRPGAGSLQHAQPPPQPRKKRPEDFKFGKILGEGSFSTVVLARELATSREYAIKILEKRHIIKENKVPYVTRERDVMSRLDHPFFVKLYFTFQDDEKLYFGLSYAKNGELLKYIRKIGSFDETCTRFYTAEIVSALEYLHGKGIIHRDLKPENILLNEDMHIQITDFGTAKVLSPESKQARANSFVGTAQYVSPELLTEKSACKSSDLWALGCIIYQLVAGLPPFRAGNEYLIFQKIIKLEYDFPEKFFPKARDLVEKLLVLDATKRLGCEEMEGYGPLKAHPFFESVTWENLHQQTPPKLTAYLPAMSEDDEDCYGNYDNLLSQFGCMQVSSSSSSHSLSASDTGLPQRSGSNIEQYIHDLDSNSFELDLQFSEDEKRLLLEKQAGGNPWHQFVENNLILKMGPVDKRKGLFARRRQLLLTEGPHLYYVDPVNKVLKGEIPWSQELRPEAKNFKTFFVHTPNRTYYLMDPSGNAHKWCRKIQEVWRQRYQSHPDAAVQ

[15] = target: Receptor-type tyrosine-protein kinase FLT3 (Homo sapiens) (UniProt P36888); assay: Inhibition of FLT3 at 10 uM by HTRF assay relative to control; summary of the method: as §1
Sequence of Receptor-type tyrosine-protein kinase FLT3 (Homo sapiens) (P36888 whole entry): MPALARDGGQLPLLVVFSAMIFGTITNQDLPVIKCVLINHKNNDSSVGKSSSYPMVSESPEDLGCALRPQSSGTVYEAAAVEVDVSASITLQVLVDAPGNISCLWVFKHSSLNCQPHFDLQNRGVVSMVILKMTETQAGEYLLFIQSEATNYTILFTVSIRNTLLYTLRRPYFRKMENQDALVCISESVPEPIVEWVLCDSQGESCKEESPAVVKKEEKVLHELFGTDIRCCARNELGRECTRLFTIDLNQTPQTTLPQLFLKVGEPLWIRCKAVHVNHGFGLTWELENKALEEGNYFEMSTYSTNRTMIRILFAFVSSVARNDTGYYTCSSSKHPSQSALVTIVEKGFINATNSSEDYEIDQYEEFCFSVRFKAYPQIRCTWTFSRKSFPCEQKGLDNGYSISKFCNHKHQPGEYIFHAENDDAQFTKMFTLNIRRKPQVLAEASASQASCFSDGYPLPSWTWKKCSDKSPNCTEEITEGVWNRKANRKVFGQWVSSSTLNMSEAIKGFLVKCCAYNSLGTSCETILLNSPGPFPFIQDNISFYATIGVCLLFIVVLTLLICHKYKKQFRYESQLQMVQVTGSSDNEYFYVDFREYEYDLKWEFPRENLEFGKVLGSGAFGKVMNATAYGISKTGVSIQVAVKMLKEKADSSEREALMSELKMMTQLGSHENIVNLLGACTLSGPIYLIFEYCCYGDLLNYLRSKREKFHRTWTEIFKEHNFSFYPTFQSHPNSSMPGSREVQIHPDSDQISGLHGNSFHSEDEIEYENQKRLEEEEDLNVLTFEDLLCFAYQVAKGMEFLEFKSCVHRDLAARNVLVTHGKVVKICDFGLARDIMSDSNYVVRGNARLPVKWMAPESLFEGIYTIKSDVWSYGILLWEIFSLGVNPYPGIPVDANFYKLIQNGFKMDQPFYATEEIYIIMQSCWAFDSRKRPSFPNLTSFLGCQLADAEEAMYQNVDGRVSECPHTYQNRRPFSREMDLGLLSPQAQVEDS

[16] = target: Platelet-derived growth factor receptor beta (Homo sapiens) (UniProt P09619); assay: Inhibition of PDGFRbeta at 10 uM by HTRF assay relative to control; summary of the method: as §1

Sequence of Calcium/calmodulin-dependent protein kinase type II subunit alpha (Homo sapiens) (Q9UQM7 whole entry): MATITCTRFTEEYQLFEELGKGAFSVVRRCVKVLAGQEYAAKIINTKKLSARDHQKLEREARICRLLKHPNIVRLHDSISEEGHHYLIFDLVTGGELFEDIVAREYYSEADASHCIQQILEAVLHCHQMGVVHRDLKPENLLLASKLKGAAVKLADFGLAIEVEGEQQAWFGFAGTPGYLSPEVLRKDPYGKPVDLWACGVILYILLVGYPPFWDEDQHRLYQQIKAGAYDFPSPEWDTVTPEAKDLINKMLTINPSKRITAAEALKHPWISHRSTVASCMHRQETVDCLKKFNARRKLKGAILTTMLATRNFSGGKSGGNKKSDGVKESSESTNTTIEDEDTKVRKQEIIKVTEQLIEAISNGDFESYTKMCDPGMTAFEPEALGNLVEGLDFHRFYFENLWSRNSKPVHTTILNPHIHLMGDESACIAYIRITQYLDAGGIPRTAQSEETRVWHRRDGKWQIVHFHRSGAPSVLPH

SMILES | inhibition [1] | inhibition [2] | inhibition [3] | inhibition [4] | inhibition [5] | inhibition [6] | inhibition [7] | inhibition [8] | inhibition [9] | inhibition [10] | inhibition [11] | inhibition [12] | inhibition [13] | inhibition [14] | inhibition [15] | inhibition [16]
COc1cccc(Nc2cc(N3CCC[C@H]3C(=O)NCCN3CCCCC3)nc(N)n2)c1 | 0% | 0% | 5% | 0% | 0% | 2% | 0% | 0% | 14% | 0% | 6% | 7% | 0% | 0% | 0% | 8%
Nc1nc(Nc2ccc(C(=O)NCCc3ccncc3)cc2)cc(N2CCOCC2)n1 | 0% | 0% | 0% | 3% | 0% | 0% | 0% | 0% | 11% | 0% | 4% | 0% | 0% | 1% | 0% | 13%
Cc1cccc(N(C)c2cc(Nc3cccc(C(=O)N(CC(C)C)CC(C)C)c3)ncn2)c1 | 0% | 0% | 0% | 2% | 0% | 3% | 0% | 0% | 11% | 6% | 0% | 7% | 0% | 0% | 0% | 9%
Cc1cccc(Nc2ncnc3c2CN(C(=O)c2ccc(N(C)C)c4ccccc24)CC3)c1 | 0% | 0% | 0% | 0% | 0% | 2% | 0% | 0% | 0% | 0% | 4% | 10% | 0% | 0% | 0% | 10%
